PLC-gamma1 inh: inhibitors of human phospholipase C gamma1; purified PLC-gamma1, fluorogenic substrate, fluorescence; inhibition, % at 12.2 µM; 370,000 compounds, 0.84% hits; AID 720700; in the data active = inhibition above about 9.5%
Arr AP2 block: blocks beta-arrestin peptide binding to AP2 adaptin | FITC-arrestin peptide / GST-AP2 beads, flow cytometry; AP2 beta2 appendage carries R879A mutation | inhibition, % at 10 µM | 340,000 compounds, 0.31% hits | AID 504490;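 active = inhibition above a set limit, near 3 SD of compounds lacking own fluorescence, cut at about 54% in these data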
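Material – AP2 appendage R879A on GSH beads · Buffer or medium – PBS with 0.05% Tween 20 and 0.1% BSA · Probe or stimulus – fluorescein-tagged arrestin peptide at 50 nM final · Incubation – compound with beads 12 min RT, then probe 1 h RT · Detection – high-throughput flow cytometry of beads, ex 488, em 535 nm · Evaluation – percent response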
sPLA2-III inh: Inhibits HGIII-sPLA2 liposome hydrolysis, primary screen | QFRET BODIPY PC-A2 liposome hydrolysis, fluorescence | 370,000 compounds, 0.56% hits | AID 743126 | inhibition, % at 12.2 µM | Q9NZ20;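 active = inhibition above mean plus 3 SD of compounds lying within the high and low control bounds, cut at about 19% in these data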
procasp3 activ: activators of human procaspase-3. P42574. recombinant procaspase-3 D3A, Ac-DEVD-pNA absorbance 405 nm. activation, % at 8.5 µM. 330,000 compounds, 0.11% hits. AID 463141;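 active = activation above the mean of all tested compounds plus 3 SD, cut at about 21% in these data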
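Assay system – Procaspase-3 D3A mutant · Benchmarks – DMSO low control, extra-enzyme high control · Technique – 405 nm absorbance of p-nitroaniline, reads at 0 and 120 min · Doses – 8.5 µM nominal · Measure – % activation between DMSO and enzyme-spiked controls · Also added – Ac-DEVD-pNA chromogenic peptide substrate · Schedule – 1 h compound preincubation, 2 h substrate hydrolysis at 25 °C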
procasp7 counter: counter-screen: procaspase-7 (human) activation; P55210; recombinant procaspase-7, Ac-DEVD-pNA absorbance 405 nm; D23A/D198A/D206A triple mutant, cannot self-cleave; scale: DMSO 0, 5 µM enzyme 100; activation, % at 8.5 µM; 330,000 compounds, 0.093% hits; AID 463210;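 active = percent activation above the screen-wide mean plus 3 SD, cut at about 25% in these data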
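Material: Procaspase-7 triple mutant (PC-7 D3A) | Quantity: 2 µM procaspase-7 mutant as dispensed | Reagent: DEVD-pNA substrate | Times: 1 h preincubation, 2 h reaction | Technique: 405 nm absorbance of p-nitroaniline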
PLCb3 inh: blocks human PLC-beta3 enzyme activity. Q01970. Purified PLC-beta3, fluorogenic substrate, fluorescence. inhibition, % at 12.2 µM. 370,000 compounds, 0.18% hits. AID 720704; in the data active = inhibition above about 11%
Arr AP2 CP1: inhibitors of human beta-arrestin and AP2 interaction; 1,300 compounds, 2% hits; GST-AP2 beads, FITC arrestin peptide binding, flow cytometry; GST-fused beta2-adaptin appendage, R879A mutant; shares compounds with Arr AP2 block; inhibition, % at 10 µM;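 active = inhibition above a set limit, roughly 3 SD of non-fluorescent compound noise, cut at about 38% in these data; inactive = inhibition at or below that limit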;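 note: loss of bead fluorescence from 50 nM FITC arrestin peptide bound to appendage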
GST GSH counter: disrupts GST binding to glutathione beads, arrestin-AP2 artifact; GST-fluorescein binding to GSH beads, fluorescence, counter-screen; inhibition, % at 10 µM; shares compounds with Arr AP2 block; 1,300 compounds, 2% hits;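 active = inhibition above 50%, about 3 SD of the inhibition seen with non-fluorescent compounds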;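 note: fluorescein maleimide labelled GST captured on 4 micron glutathione beads; higher means more loss of bead fluorescence from quenching or blocked binding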
Large screens that a line does not name were inactive (follow-up assays come after a bar, where shown). Compounds with a hit are over-represented: about 1.9% of the library has one in this group of screens.

Cc1ccc(S(=O)(=O)N2CCCC(C(=O)NC3CCCC3)C2)cc1Cl (stereo not drawn)	Arr AP2 block 57 | Arr AP2 CP1 inactive | GST GSH counter inactive
CCn1c(=O)n(CC(=O)N2CCN(c3ccc(F)cc3)CC2)c(=O)c2ccccc21	none (no result: Arr AP2 block, procasp3 activ, procasp7 counter)
CCCCC#Cc1ccccc1COC[B-](F)(F)F	none (no result: Arr AP2 block, procasp3 activ, procasp7 counter)
CCOc1ccccc1NC(=O)Nc1ccon1	none
COc1ccc2c(c1)S/C(=C\C(=O)c1ccncc1)N2C	Arr AP2 block 91 | Arr AP2 CP1 inactive | GST GSH counter inactive
O=C1NC(c2ccccc2)c2c(-c3ccccc3)n[nH]c21 (stereo not drawn)	none (no result: Arr AP2 block, procasp3 activ, procasp7 counter)
COc1ccc(Cn2c(=O)[nH]c3cc(C(=O)NCCc4ccc(S(N)(=O)=O)cc4)ccc3c2=O)cc1	Arr AP2 block 110 | Arr AP2 CP1 inactive | GST GSH counter inactive
Cc1ccc(S(=O)(=O)NCc2ccccc2)cc1	Arr AP2 block 55.6 | Arr AP2 CP1 inactive | GST GSH counter inactive
O=C(Nc1ccc2c(c1)OCO2)N1CCC(c2nc3ccc(Cl)cc3[nH]2)CC1	none (no result: Arr AP2 block, procasp3 activ, procasp7 counter)
CC1(Br)C(Sc2ccccc2[N+](=O)[O-])=Nc2ccccc21 (stereo not drawn)	none (no result: Arr AP2 block, procasp3 activ, procasp7 counter)
COc1ccc(-c2nnc(SCc3ccccc3F)o2)cc1OC	Arr AP2 block 84.3 | Arr AP2 CP1 inactive
COC(=O)C1=C(NC(=O)COc2ccc(Cl)cc2Cl)CCS1	Arr AP2 block 66.5 | Arr AP2 CP1 inactive | GST GSH counter inactive
CCOC(=O)Cn1c(=O)oc2cc(S(=O)(=O)Nc3cc(OCC)ccc3OCC)ccc21	Arr AP2 block 56.9 | Arr AP2 CP1 inactive | GST GSH counter inactive
CCN(CC)C(=O)CSc1nnc2nnc3cc(C)ccc3n12	Arr AP2 block 57 | Arr AP2 CP1 inactive | GST GSH counter inactive
CN(Cc1ccccc1)C(=O)c1cccc(NC(=O)Cc2ccc(NC(=O)C3CCN(C(=O)c4ccccc4)CC3)cc2)c1	none (no result: procasp3 activ, procasp7 counter)
CCOC(=O)C1=C(COC(=O)CCOc2cccc(C)c2)NC(=O)NC1C (stereo not drawn)	none | Arr AP2 CP1 inactive | GST GSH counter inactive
Cc1ccc(NC(=O)c2ccc(=O)[nH]c2)cc1S(=O)(=O)N1CCCCC1	none | Arr AP2 CP1 inactive | GST GSH counter inactive
CCOc1ccc(NS(=O)(=O)c2ccc(NC(=S)NC(=O)C(C)C)cc2)cc1	none
CCOC(=O)C1=C(COC(=O)CCOc2cc(C)ccc2C)NC(=O)NC1C (stereo not drawn)	none | Arr AP2 CP1 inactive | GST GSH counter inactive
CN(C)c1ccc(S(=O)(=O)N2CCCCC2)cc1NC(=O)CN1C(=O)NC2(CCCC2)C1=O	Arr AP2 block 54 | Arr AP2 CP1 inactive | GST GSH counter inactive
COc1ccc(NC(=O)c2ccc3nc[nH]c3c2)cc1	Arr AP2 block 60 | Arr AP2 CP1 inactive | GST GSH counter inactive
O=C(c1ccccc1)c1ccc(OCC(O)CNCc2ccc(F)cc2)cc1 (stereo not drawn)	none (no result: procasp3 activ, procasp7 counter)
CSc1ccc(C(=O)C2CCCN(C(=O)c3nn(C)c(=O)c4ccccc34)C2)cc1 (stereo not drawn)	Arr AP2 block 58 | Arr AP2 CP1 inactive | GST GSH counter inactive
CCOC(=O)C(=O)N1CCC(C(=O)NC2CCCc3ccccc32)CC1 (stereo not drawn)	none (no result: Arr AP2 block, procasp3 activ, procasp7 counter)
O=C(Cn1ccnc1)c1ccc(Cl)cc1	Arr AP2 block 55.0 | Arr AP2 CP1 inactive | GST GSH counter inactive
O=C(C[C@H]1C/C=C\CC[C@@H](Cc2ccc(F)cc2)C(=O)OC[C@H]2CCCN2C1=O)N[C@H](CO)Cc1ccccc1	none
Clc1cc(Cl)cc(CNC2CCC23CCC(c2ccccc2)CC3)c1 (stereo not drawn)	none (no result: Arr AP2 block, procasp3 activ, procasp7 counter)
COC(=O)[C@]12C[C@H](CC(=O)NCc3cccc4ccccc34)C(=O)N(Cc3cccc4ccccc34)C1=C[C@H](C1CCCC1)O[C@@H]2C	none (no result: Arr AP2 block, procasp3 activ, procasp7 counter)
CC(=O)OCCCN1CCC2(CCC(c3ccccc3)CC2)C1=O (stereo not drawn)	none (no result: Arr AP2 block, procasp3 activ, procasp7 counter)
O=C(OC12CCCN(C1)/C(=C/c1cccnc1)C2)c1ccccc1 (stereo not drawn)	none (no result: Arr AP2 block, procasp3 activ, procasp7 counter)
Cc1cnc(C(=O)Nc2ccc(OC(F)(F)F)cc2)cn1	Arr AP2 block 55.3 | Arr AP2 CP1 inactive | GST GSH counter inactive
O=c1c2ccccc2c2ccccc2c(=O)n1CC1CCCO1 (stereo not drawn)	none
CCOc1ccc(OCCC(=O)N2CCN(S(=O)(=O)c3ccc(OCC)cc3)CC2)cc1	none
CCOC(=O)[C@H]1[C@H]2COc3cc(OC)ccc3[C@@H]2N2C(=O)c3cc(C)ccc3NC(=O)[C@@]12C	none
CCOc1ccc(C(CC(=O)O)NC(=O)c2sc3ccccc3c2Cl)cc1 (stereo not drawn)	Arr AP2 block 104 | Arr AP2 CP1 inactive | GST GSH counter inactive
COc1ccc(OC)c(NC(=O)CSc2nnc(CCCO)n2-c2ccccc2)c1	Arr AP2 block 90 | Arr AP2 CP1 inactive | GST GSH counter inactive
C/C(=N\NC(=S)NCc1ccccc1)c1cccc(Br)c1	none
Oc1ccc(/C=N/Nc2nc(N3CCCC3)nc(N3CCCC3)n2)cc1O	Arr AP2 block 58 | Arr AP2 CP1 inactive | GST GSH counter inactive
C#CCNC(=O)C[C@H]1C[C@@]2(C(=O)OC)C(=C[C@H](C3CCCC3)O[C@@H]2C)N(Cc2cccc3ccccc23)C1=O	none (no result: Arr AP2 block, procasp3 activ, procasp7 counter)
CN(C(=O)COC(=O)C1CCN(S(=O)(=O)c2c(Cl)cccc2Cl)CC1)C1CCCCC1	none
CCN(C(=O)COC(=O)Cc1c[nH]c2ccccc12)c1c(N)n(Cc2ccccc2)c(=O)[nH]c1=O	Arr AP2 block 71 | Arr AP2 CP1 inactive | GST GSH counter inactive
CCOC(=O)[C@@]12CCCC=C1N(CCc1ccc(Cl)cc1)C(=O)[C@H]2CC(=O)NCCc1ccccc1OC	none (no result: Arr AP2 block, procasp3 activ, procasp7 counter)
Cc1cccc(NC(=O)CCS(=O)(=O)c2ccccc2)c1C	none (no result: Arr AP2 block, procasp3 activ, procasp7 counter)
CC(C)(C)c1ccc(-c2noc(CCC(N)=O)n2)cc1	none
COc1cccc(CN(C)CC(=O)Nc2cc3oc4ccccc4c3cc2OC)c1	none | Arr AP2 CP1 inactive | GST GSH counter inactive
CCOc1ccc(S(=O)(=O)N2CCN(CC)CC2)cc1NC(=O)c1ccccc1F	none | Arr AP2 CP1 inactive | GST GSH counter inactive
Cc1ccccc1C(=O)Nc1nnc(-c2cccnc2)o1	Arr AP2 block 60 | Arr AP2 CP1 inactive | GST GSH counter inactive
Cc1ccsc1CCNC(=O)C1CCC(=O)N(CCc2cccc(F)c2)C1 (stereo not drawn)	none
COC(=O)c1ccc(CNC(=O)C2CCC(=O)N(CCc3ccccc3)C2)cc1 (stereo not drawn)	none (no result: procasp3 activ, procasp7 counter) | Arr AP2 CP1 inactive | GST GSH counter inactive

High-throughput results deposited in PubChem by several laboratories.
